Measured values taken from ChEMBL document CHEMBL1157936, “Synthesis of 7-benzyl-5-(piperidin-1-yl)-6,7,8,9-tetrahydro-3H-pyrazolo[3,4-c][2,7]naphthyridin-1-ylamine and its analogs as bombesin receptor subtype-3 agonists” (Bioorg Med Chem Lett, 2010).

What was measured:
[1] = biological target: T1, Bombesin receptor subtype-3 (Rattus norvegicus, UniProt Q8K418); test: Agonist activity at rat BRS3 expressed in HEK293AEQ cells after 10 mins by aequorin bioluminescence assay; type: functional, cell-based
T1 sequence (Q8K418 whole entry): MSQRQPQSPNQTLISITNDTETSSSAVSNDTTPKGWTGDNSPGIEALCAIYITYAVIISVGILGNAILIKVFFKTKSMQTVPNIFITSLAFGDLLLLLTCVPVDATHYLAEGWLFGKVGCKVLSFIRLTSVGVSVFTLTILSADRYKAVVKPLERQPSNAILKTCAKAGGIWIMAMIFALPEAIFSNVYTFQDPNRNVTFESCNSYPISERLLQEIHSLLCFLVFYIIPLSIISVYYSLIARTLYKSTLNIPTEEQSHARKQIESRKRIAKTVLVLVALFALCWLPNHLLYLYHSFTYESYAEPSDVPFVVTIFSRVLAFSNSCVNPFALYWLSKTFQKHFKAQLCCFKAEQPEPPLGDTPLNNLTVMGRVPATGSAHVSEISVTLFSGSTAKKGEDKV

[2] = biological target: T2, Bombesin receptor subtype-3 (Rattus norvegicus) (UniProt Q8K418); test: Agonist activity at rat BRS3 expressed in HEK293AEQ cells after 10 mins by aequorin bioluminescence assay relative to dY-peptide; type: functional, cell-based; design: concentration or dose not given beside the values
T2 sequence (whole entry): T1 sequence (Q8K418 whole entry)

[3] = biological target: T3, Bombesin receptor subtype-3 (Homo sapiens, UniProt P32247); test: Agonist activity at human BRS3 expressed in HEK293AEQ cells after 10 mins by aequorin bioluminescence assay; type: functional, cell-based
T3 sequence (P32247 whole entry): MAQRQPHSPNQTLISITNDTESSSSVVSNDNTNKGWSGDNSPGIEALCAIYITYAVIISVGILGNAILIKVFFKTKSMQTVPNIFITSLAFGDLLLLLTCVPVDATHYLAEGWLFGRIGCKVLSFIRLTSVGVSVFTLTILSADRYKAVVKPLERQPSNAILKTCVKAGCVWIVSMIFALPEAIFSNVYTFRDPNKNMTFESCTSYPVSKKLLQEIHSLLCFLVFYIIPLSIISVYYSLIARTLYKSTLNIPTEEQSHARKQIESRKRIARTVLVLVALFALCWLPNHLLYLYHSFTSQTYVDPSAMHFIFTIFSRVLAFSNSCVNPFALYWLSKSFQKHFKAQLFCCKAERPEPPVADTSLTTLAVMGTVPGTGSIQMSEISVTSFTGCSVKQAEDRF

[4] = biological target: T4, Bombesin receptor subtype-3 (Homo sapiens) (UniProt P32247); test: Agonist activity at human BRS3 expressed in HEK293AEQ cells after 10 mins by aequorin bioluminescence assay relative to dY-peptide; type: functional, cell-based
T4 sequence (whole entry): T3 sequence (P32247 whole entry)

[5] = Bioavailability in rat; type: ADME, organism-based; conditions: in vivo
[6] = Half life in rat; type: ADME, organism-based; conditions: in vivo
[7] = Clearance in rat; type: ADME, organism-based; conditions: in vivo
[8] = Ratio of drug level in brain to plasma in rat at 1 mg/kg, iv after 0.25 hr; type: ADME, organism-based; design: dose 1 mg/kg, route intravenous; conditions: brain and plasma, read-out: BPR
In short: (§1)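 Rats received a single 1 mg/kg IV dose. Total drug concentration in brain and the brain/plasma ratio were measured at 0.25, 1 and 2 h post-dose.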

[9] = Drug level in rat brain at 1 mg/kg, iv after 0.25 hrs; type: ADME, organism-based; design: dose 1 mg/kg, route intravenous; conditions: read-out: Drug uptake; in short: as §1
[10] = Ratio of drug level in brain to plasma in rat at 1 mg/kg, iv after 1 hr; type: ADME, organism-based; design: dose 1 mg/kg, route intravenous; conditions: brain and plasma, read-out: BPR; in short: as §1
[11] = Ratio of drug level in brain to plasma in rat at 1 mg/kg, iv after 2 hrs; type: ADME, organism-based; design: dose 1 mg/kg, route intravenous; conditions: brain and plasma, read-out: BPR; in short: as §1
Rattus norvegicus [12] = test: Antiobesity activity in deit-induced obese rat model assessed as suppression of acute food intake at 10 mg/kg, iv relative to control; type: functional
In short: (§2)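 Acute food intake was measured and expressed as percent suppression versus vehicle-treated rats. Melanotan-II served as the positive control.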

Rattus norvegicus [13] = test: Antiobesity activity in deit-induced obese rat model assessed as suppression of acute food intake at 0.3 mg/kg, iv relative to control; type: functional; in short: as §2
[14] = Drug level in rat brain at 1 mg/kg, iv after 1 hr; type: ADME, organism-based; design: dose 1 mg/kg, route intravenous; conditions: read-out: Drug uptake; in short: as §1
[15] = Drug level in rat brain at 1 mg/kg, iv after 2 hrs; type: ADME, organism-based; design: dose 1 mg/kg, route intravenous; conditions: read-out: Drug uptake; in short: as §1

EC50 [1] | Activity [2] | EC50 [3] | Activity [4] | SMILES | further results
10 µM | 50% | 10 µM | 1% | Nc1n[nH]c2nc(NC3CCCCC3)c3c(c12)CCN(Cc1ccccc1)C3 | 
10 µM | 31% | 10 µM | 0.1% | Nc1n[nH]c2nc(N3CCNCC3)c3c(c12)CCN(Cc1ccccc1)C3 | 
3.86 µM | 64% | 10 µM | 1.7% | Nc1n[nH]c2nc(N3CCCCC3)c3c(c12)CCN(Cc1ccc(F)cc1)C3 | 
0.123 µM | 103% | 3.47 µM | 19% | CCC(=O)Nc1n[nH]c2nc(N3CCCCC3)c3c(c12)CCN(Cc1ccccc1)C3 | 
0.099 µM | 102% | 4.76 µM | 37% | CC(C)C(=O)Nc1n[nH]c2nc(N3CCCCC3)c3c(c12)CCN(Cc1ccccc1)C3 | 
6.06 µM | 73% | 10 µM | 7.6% | Cn1nc(N)c2c3c(c(N4CCCCC4)nc21)CN(Cc1ccccc1)CC3 | 
7.65 µM | 55% | 10 µM | 1.8% | CC(C)Nc1nc2[nH]nc(N)c2c2c1CN(Cc1ccccc1)CC2 | 
10 µM | 21% | 10 µM | 0.2% | CN1CCN(c2nc3[nH]nc(N)c3c3c2CN(Cc2ccccc2)CC3)CC1 | 
0.413 µM | 99% | 0.704 µM | 61% | O=C(Nc1n[nH]c2nc(N3CCCCC3)c3c(c12)CCN(Cc1ccccc1)C3)C1CCCC1 | 
10 µM | 8% | 10 µM | 0.55% | COc1ccc(CN2CCc3c(c(N4CCCCC4)nc4[nH]nc(N)c34)C2)cc1 | 
0.38 µM | 105% | 4.52 µM | 60% | Nc1n[nH]c2nc(N3CCCCC3)c3c(c12)CCN(Cc1ccccc1)C3 | bioavailability [5]: 5.7%; half-life [6]: 43.8 min; clearance [7]: 45 mL/min/kg; Kp at 0.25 h [8]: 4.4; concentration at 0.25 h [9]: 1210 nM; Kp at 1 h [10]: 3.2; Kp at 2 h [11]: 3.4; Activity (Rattus norvegicus [12]): 31.6%; Activity (Rattus norvegicus [13]): 43.6%; concentration at 1 h [14]: 390 nM; concentration at 2 h [15]: 140 nM
0.212 µM | 96% | 0.543 µM | 78% | CCC(C)(C)C(=O)Nc1n[nH]c2nc(N3CCCCC3)c3c(c12)CCN(Cc1ccccc1)C3 | 
0.965 µM | 99% | 10 µM | 12% | Nc1n[nH]c2nc(N3CCCC3)c3c(c12)CCN(Cc1ccccc1)C3 | 
0.129 µM | 94% | 3.16 µM | 31% | CC(=O)Nc1n[nH]c2nc(N3CCCCC3)c3c(c12)CCN(Cc1ccccc1)C3 | 
0.854 µM | 96% | 10 µM | 6.8% | CC1CCN(c2nc3[nH]nc(N)c3c3c2CN(Cc2ccccc2)CC3)CC1 | 
10 µM | 38% | 10 µM | 0.3% | Nc1n[nH]c2nc(N3CCCCC3)c3c(c12)CCN(Cc1cccc(C(F)(F)F)c1)C3 | 
10 µM | 60% | 10 µM | 1.5% | Nc1n[nH]c2nc(Nc3ccccc3)c3c(c12)CCN(Cc1ccccc1)C3 | 
0.342 µM | 121% | 5.57 µM | 67% | Nc1n[nH]c2nc(N3CCCCC3)c3c(c12)CCN(Cc1ccccc1Cl)C3 | 

EC50 [1] | Activity [2] | EC50 [3] | Activity [4] | SMILES | further results
0.68 µM | 94% | 4.15 µM | 29% | CC(C)(C)CNc1n[nH]c2nc(N3CCCCC3)c3c(c12)CCN(Cc1ccccc1)C3 | 
3.56 µM | 82% | 10 µM | 1.3% | Nc1n[nH]c2nc(N3CCOCC3)c3c(c12)CCN(Cc1ccccc1)C3 | 
0.063 µM | 105% | 1.54 µM | 37% | CC(C)(C)C(=O)Nc1n[nH]c2nc(N3CCCCC3)c3c(c12)CCN(Cc1ccccc1)C3 | 
0.481 µM | 96% | 10 µM | 10% | Nc1n[nH]c2nc(N3CCC(F)CC3)c3c(c12)CCN(Cc1ccccc1)C3 | 
10 µM | 51% | 10 µM | 3.7% | Nc1n[nH]c2nc(N3CCCCCCC3)c3c(c12)CCN(Cc1ccccc1)C3 | 
7.91 µM | 51% | 10 µM | 3.3% | Nc1n[nH]c2nc(N3CCCCC3)c3c(c12)CCN(CCc1ccccc1)C3 | 
> 10 µM |  | > 10 µM |  | Nc1n[nH]c2nc(N3CCCCC3)c3c(c12)CCN(C(=O)c1ccc(F)cc1)C3 | 
0.402 µM | 94% | 10 µM | 1.6% | Nc1n[nH]c2nc(N3CCCCC3)c3c(c12)CCN(Cc1ccc2c(c1)OCO2)C3 | 
0.433 µM | 93% | 1.23 µM | 52% | CC(C)(C)CC(=O)Nc1n[nH]c2nc(N3CCCCC3)c3c(c12)CCN(Cc1ccccc1)C3 | 
0.759 µM | 108% | 10 µM | 20% | CC(=O)n1nc(N)c2c3c(c(N4CCCCC4)nc21)CN(Cc1ccccc1)CC3 | 
10 µM | 61% | 10 µM | 10% | CC(C)CN1CCc2c(c(N3CCCCC3)nc3[nH]nc(N)c23)C1 | 
1.06 µM | 91% | 10 µM | 22% | CC(C)(C)CN1CCc2c(c(N3CCCCC3)nc3[nH]nc(N)c23)C1 | 
0.346 µM | 94% | 6.78 µM | 46% | Nc1n[nH]c2nc(N3CCCCC3)c3c(c12)CCN(Cc1ccccn1)C3 | 
0.471 µM | 105% | 10 µM | 53% | CCNc1n[nH]c2nc(N3CCCCC3)c3c(c12)CCN(Cc1ccccc1)C3 | 
8.95 µM | 59% | 10 µM | 0.9% | CN(C)c1nc2[nH]nc(N)c2c2c1CN(Cc1ccccc1)CC2 | 
1.44 µM | 100% | 10 µM | 9% | Nc1n[nH]c2nc(N3CCCCCC3)c3c(c12)CCN(Cc1ccccc1)C3 | 
10 µM | 49% | 10 µM | 12% | Nc1n[nH]c2nc(N3CCCCC3)c3c(c12)CCN(CC1CCCCC1)C3 | 

SMILES | EC50 [1] | Activity [2] | EC50 [3] | Activity [4] | further results
Nc1n[nH]c2nc(N3CCCCC3)c3c(c12)CCNC3 | > 10 µM | 15% | > 10 µM | 0.3% | 
